The source made the active and inactive calls. The calls are words filed in the database; no cut-off is given here.
Legend:
[1] = Cytotoxicity against C57/BL6 mouse primary BMDM assessed as cell viability at 5 uM after 2 days in presence of M-CSF by MTT assay relative to control; format: toxicity; conditions: primary bone marrow-derived macrophages (BMDM), read-out: Activity
Outline: (§1)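 Primary BMMs were obtained by flushing femur and tibia marrow of 4-week-old male C57BL/6 mice, culturing it overnight, then expanding the non-adherent cells with 30 ng/mL M-CSF to 90% confluence. They were seeded at 3×10^3 cells/well in full α-MEM with 30 ng/mL M-CSF. Next day, compound was added in triplicate for two days. MTT (5 mg/mL) was added for 2 h at 37°C, crystals were dissolved in DMSO, and OD was read at 570 nm. Viability is relative to untreated control (100%).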

[2] = (§2) Inhibition of RANKL/M-CSF-induced osteoclastogenesis in C57/BL6 mouse primary BMDM assessed as reduction in TRAP activity using pNPP as substrate after 2 days by colorimetric assay; format: functional
Outline: (§3)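 BMMs at 3×10^3 cells/well exposed to 30 ng/mL M-CSF plus 50 ng/mL RANKL with compound in triplicate for two days. PBS-washed cells lysed 15 min at 37°C; lysate incubated 45 min with p-NPP in presence of disodium tartrate, stopped with NaOH, OD read at 405 nm, normalized to BCA protein; inhibition relative to control.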

BMDM [3] = experiment: Inhibition of RANKL/M-CSF-induced osteoclastogenesis in C57/BL6 mouse primary BMDM assessed reduction in TRAP-positive multinucleated cells at 5 uM after 5 days; format: functional
Outline: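 Mouse C57BL/6 BMMs were adhered overnight in M-CSF medium, then cultured with 30 ng/mL M-CSF plus 50 ng/mL RANKL and compound for five days, with medium changed every two days. Cells were TRAP-stained with a leukocyte acid phosphatase kit, and TRAP-positive cells with ≥3 nuclei were counted as osteoclasts. Counts are expressed as percent of control, from at least three experiments.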

[4] = Induction of C57/BL6 mouse primary BMDM proliferation assessed at 5 uM after 2 days by MTT assay relative to control; conditions: 48 h
Outline: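 BMMs from femur/tibia marrow of 4-week-old male C57BL/6 mice, expanded in α-MEM/10% FBS with 30 ng/mL M-CSF. Seeded at 3×10^3 cells/well, treated next day in triplicate for two days with M-CSF present. MTT (5 mg/mL stock) for 2 h at 37°C, crystals dissolved in DMSO, OD 570 nm; viability relative to untreated control.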

BMDM [5] = experiment: as §2; format: functional; outline: as §3
Mus musculus [6] = organism: Mus musculus; experiment: Cytotoxicity against C57/BL6 mouse primary BMDM assessed as cell viability at 7.5 uM after 2 days in presence of M-CSF by MTT assay; format: toxicity; conditions: 48 h; outline: as §1
BMDM [7] = experiment: Inhibition of RANKL/M-CSF-induced bone resorption of osteoclast in C57/BL6 mouse primary BMDM cultured on bovine femur bone slices assessed as reduction in bone resorption area at 5 uM after 5 days by toluidine blue staining based microscopy; format: functional
Outline: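 BMMs seeded on bovine femur bone slices; next day induced with 30 ng/mL M-CSF plus 50 ng/mL RANKL with compound for five days, medium changed every two days. Cells fixed in 2.5% glutaraldehyde, slices stained with 0.5% toluidine blue, imaged at 200×; pit area from three random fields per slice, expressed as % of control.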

Mus musculus [8] = organism: Mus musculus; experiment: Inhibition of RANK/RANKL/NFATc1 signalling pathway in M-CSF-stimulated C57/BL6 mouse primary BMDM assessed as reduction in NFATc1 mRNA level at 5 uM by qRT-PCR analysis
Outline: (§4)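 BMMs treated with M-CSF and/or RANKL alone or with 5 µM compound; mRNA for NFATc1, c-fos, TRAP, MMP-9 and cathepsin K measured by SYBR Green qRT-PCR, normalized to β-actin, expressed as fold change versus control cells; mean ± S.D. of triplicate measurements per cDNA sample.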

Mus musculus [9] = organism: Mus musculus; experiment: Inhibition of RANK/RANKL/NFATc1 signalling pathway in M-CSF-stimulated C57/BL6 mouse primary BMDM assessed as reduction in c-FOS mRNA level at 5 uM by qRT-PCR analysis; outline: as §4
Mus musculus [10] = organism: Mus musculus; experiment: Inhibition of RANK/RANKL/NFATc1 signalling pathway in M-CSF-stimulated C57/BL6 mouse primary BMDM assessed as reduction in TRAP mRNA level at 5 uM by qRT-PCR analysis; outline: as §4
Mus musculus [11] = organism: Mus musculus; experiment: Inhibition of RANK/RANKL/NFATc1 signalling pathway in M-CSF-stimulated C57/BL6 mouse primary BMDM assessed as reduction in MMP9 mRNA level at 5 uM by qRT-PCR analysis; outline: as §4
Mus musculus [12] = organism: Mus musculus; experiment: Inhibition of RANK/RANKL/NFATc1 signalling pathway in M-CSF-stimulated C57/BL6 mouse primary BMDM assessed as reduction in cathepsin K mRNA level at 5 uM by qRT-PCR analysis; outline: as §4
Mus musculus [13] = organism: Mus musculus; experiment: Cytotoxicity against mouse MC3T3-E1 cells assessed as reduction in cell viability at 5 uM after 2 days in presence of M-CSF by MTT assay; format: toxicity, cell-based; conditions: mc3t3-e1, 48 h
Outline: (§5)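 MTT viability in MC3T3-E1 preosteoblasts (ATCC) or C57BL/6-derived mouse MSCs grown in α-MEM with 10% FBS and penicillin/streptomycin at 37°C, 5% CO2. Compound at indicated concentrations for 2 days, then MTT read. Viability expressed relative to control, mean ± SD of triplicates.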

Mus musculus [14] = organism: Mus musculus; experiment: Cytotoxicity against C57/BL6 mouse MSC assessed as reduction in cell viability at 5 uM after 2 days in presence of M-CSF by MTT assay; format: toxicity; conditions: 48 h; outline: as §5

Structure (SMILES) | viability at 48 h, 5 µM [1] [%] | inhibition (INH) [2] [%] | further results
O=C(Nc1ccc(C(F)(F)F)cc1Cl)c1cc(O)c2c(c1)C(=O)c1cccc(O)c1C2=O | 17 |  | 
CC(=O)Oc1cccc2c1C(=O)c1c(OC(C)=O)cc(C(=O)Nc3ccc(C)c(Cl)c3)cc1C2=O | 75 | 0 | 
CC(=O)Oc1cccc2c1C(=O)c1c(OC(C)=O)cc(C(=O)Nc3ccc(C(F)(F)F)cc3Cl)cc1C2=O | 17 |  | 
CC(=O)Oc1cccc2c1C(=O)c1c(OC(C)=O)cc(C(=O)Nc3ccc(C(F)(F)F)cn3)cc1C2=O | 35 |  | 
CC1CCN(C(=O)c2cc(O)c3c(c2)C(=O)c2cccc(O)c2C3=O)CC1 | 103 | 0 | 
CCN1CCN(C(=O)c2cc(O)c3c(c2)C(=O)c2cccc(O)c2C3=O)CC1 | 24 |  | 
CC(=O)Oc1cccc2c1C(=O)c1c(OC(C)=O)cc(C(=O)Nc3ccc(C)cc3)cc1C2=O | 28 |  | 
CN1CCN(C(=O)c2cc(O)c3c(c2)C(=O)c2cccc(O)c2C3=O)CC1 | 122 | 0 | 
Cc1cc(O)c2c(c1)C(=O)c1cc(O)cc(O)c1C2=O [EMODIN] | 109 | 45 | inhibition (BMDM [3]): Active; Activity [4]: Non-Toxic
O=C(Nc1ccccc1)c1cc(O)c2c(c1)C(=O)c1cccc(O)c1C2=O | 53 |  | 
CC(=O)Oc1cccc2c1C(=O)c1c(OC(C)=O)cc(C(=O)Nc3ccccc3)cc1C2=O | 28 |  | 
O=C1c2cccc(O)c2C(=O)c2c(O)cc(C(=O)N3CCC(CO)CC3)cc21 | 79 | 85 | 
O=C(Nc1ccc(C(F)(F)F)cn1)c1cc(O)c2c(c1)C(=O)c1cccc(O)c1C2=O | 49 |  | 
O=C1c2cccc(O)c2C(=O)c2c(O)cc(C(=O)N3CCC(N4CCOCC4)CC3)cc21 | 92 | 98 | inhibition (BMDM [5]): Dose-dependent effect; Activity (Mus musculus [6]): Non-Toxic; inhibition (BMDM [3]): Active; inhibition (BMDM [7]): Active; inhibition (Mus musculus [8]): Active; inhibition (Mus musculus [9]): Active; inhibition (Mus musculus [10]): Active; inhibition (Mus musculus [11]): Active; inhibition (Mus musculus [12]): Active; Activity (Mus musculus [13]): Non-Toxic; Activity (Mus musculus [14]): Non-Toxic
O=C(O)c1cc(O)c2c(c1)C(=O)c1cccc(O)c1C2=O [RHEIN] | 97 | 47 | Activity [4]: Non-Toxic
CC(C)(O)C1CCN(C(=O)c2cc(O)c3c(c2)C(=O)c2cccc(O)c2C3=O)CC1 | 92 | 65 | 
O=C(NCCN1CCOCC1)c1cc(O)c2c(c1)C(=O)c1cccc(O)c1C2=O | 15 |  | 
CC(=O)Oc1cccc2c1C(=O)c1c(OC(C)=O)cc(C(=O)Nc3ccc(C(F)(F)F)cc3)cc1C2=O | 51 |  | 
O=C(Nc1ccc(C(F)(F)F)cc1)c1cc(O)c2c(c1)C(=O)c1cccc(O)c1C2=O | 57 |  | 
CC(=O)Oc1cccc2c1C(=O)c1c(OC(C)=O)cc(C(=O)N3CCC(C)CC3)cc1C2=O | 8 |  | 
Cc1ccc(NC(=O)c2cc(O)c3c(c2)C(=O)c2cccc(O)c2C3=O)cc1 | 62 |  | 
CC(=O)Oc1cccc2c1C(=O)c1c(OC(C)=O)cc(C(=O)Nc3cc(C(F)(F)F)ccn3)cc1C2=O | 37 |  | 

— ChEMBL document CHEMBL3870319, “Synthesis and biological evaluation of rhein amides as inhibitors of osteoclast differentiation and bone resorption” (Eur J Med Chem, 2016)
